Compound activity from PubChem.
KCNQ1 act – potentiates or activates the human KCNQ1 potassium channel. P51787. CHO-K1 KCNQ1, thallium flux FluxOR fluorescence; hits give high values. B-score at 10 µM. hit rate 0.35% among 310,000. AID 2648;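 active means fluorescence ratio B-score, a plate-corrected score, at least three library SD, with initial intensity B-score within 5 SD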
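Material: CHO-K1 cells stably expressing KCNQ1. Medium: assay buffer for compound exposure, DMSO matched across wells. Reagent: K+/Tl+ depolarizing stimulus. Compound dosing: single-concentration screen. Times: 37 °C overnight plating, 90-min dark dye load, 20-min compound pretreatment. Technique: FluxOR Tl+ flux fluorescence.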
KCNK9 block – human KCNK9 channel inhibition; Q9NPC2; HEK293 KCNK9, FluxOR thallium flux fluorescence; hits give low values; B-score at 10 µM; hit rate 1.2% among 310,000;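 active means ratio B-score over 3 SD below the library mean, with starting fluorescence within 5 SD of its mean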;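 further: negative B-score means less thallium flux so channel inhibition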
hERG rescue – compounds protecting human hERG from proarrhythmic drug block; Q12809; CHO-hERG, FluxOR thallium flux, dofetilide IC70 present; activation (rescue from dofetilide block), less the hit threshold, % at 10 µM; hit rate 0.51% among 310,000;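 active means activation above the mean of controls blocked by dofetilide plus 5 SD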;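 further: thallium influx through hERG after potassium depolarization seen as dye fluorescence rise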
KCNQ1 block – human KCNQ1 channel inhibition; P51787; CHO-K1 KCNQ1, FluxOR thallium flux fluorescence; hits give high values; B-score at 10 µM; hit rate 1.3% among 310,000;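 active means compounds whose thallium flux B-score, printed positive for inhibition, exceeds three library SD while starting fluorescence stays within three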;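 further: channel opened by potassium depolarization with thallium stimulus after 20 min compound exposure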
KCNK3 inh – human KCNK3 channel inhibition, primary screen; hit rate 0.84% among 340,000; B-score at 10 µM; CHO-KCNK3 thallium flux, FluxOR fluorescence; hits give low values; O14649;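 active means B-score under library mean minus 4 SD, starting fluorescence ratio at most library mean plus 5 SD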;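 further: more negative B-score means stronger inhibition of thallium flux through KCNK3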
Target sequence (O14649 whole entry, looked up): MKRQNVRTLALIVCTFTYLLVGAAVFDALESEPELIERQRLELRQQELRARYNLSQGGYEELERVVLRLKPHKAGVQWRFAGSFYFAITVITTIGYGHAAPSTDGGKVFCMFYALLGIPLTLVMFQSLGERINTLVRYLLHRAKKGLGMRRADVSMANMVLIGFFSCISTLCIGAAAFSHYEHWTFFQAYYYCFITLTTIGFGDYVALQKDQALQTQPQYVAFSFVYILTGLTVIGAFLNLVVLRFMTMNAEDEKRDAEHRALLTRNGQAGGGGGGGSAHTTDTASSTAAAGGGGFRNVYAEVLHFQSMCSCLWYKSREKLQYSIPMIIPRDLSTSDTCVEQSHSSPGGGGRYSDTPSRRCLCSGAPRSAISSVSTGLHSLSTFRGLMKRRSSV
Kir21 block – Kir2.1 (mouse) channel inhibition; P35561; HEK293-Kir2.1, FluxOR thallium flux fluorescence; hits give low values; B-score at 10 µM; hit rate 0.85% among 310,000;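 active means fluorescence ratio B-score at or below minus 3 SD of library scores, with starting-brightness B-score within 2 SD, cut at about -4.2 in these data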;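 further: channel flux triggered by added potassium and thallium sulfate stimulus; B-score of peak minus minimum fluorescence over baseline after thallium stimulus; more negative B-score means stronger Kir2.1 block with less thallium influx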
* hit, by the source's call; i = inactive; . = not tested or not shown. In the library only some 3.7% were active in any assay of this set; here they are far more common.

SMILES | KCNQ1 act | KCNK9 block | hERG rescue | KCNQ1 block | KCNK3 inh | Kir21 block
O=[N+]([O-])c1ccc(-c2ccc(/C=N/n3cnnc3)o2)c(Br)c1 | i | i | 7.5* | i | i | 1.3
CS(=O)(=O)N1CCN(Cc2ccccc2C(F)(F)F)CC1 | i | i | -5 | i | i | 0.95
CCOc1cccc2sc(N(CCN(C)C)C(=O)c3cc4ccccc4cc3OC)nc12 | i | i | -11 | 9* | i | -1.6
Fc1cccc(-c2cc3nc(-c4ccccc4)cc(N4CCC5(CC4)OCCO5)n3n2)c1 | i | i | -3 | i | i | 0.92
Cc1cc(C)c(S(=O)(=O)NCCCn2ccnc2)cc1C | i | i | -7 | i | i | -0.1
CCCCCOc1ccc(CSC(=N)N)cc1[N+](=O)[O-] | i | i | -13 | i | i | -8.5*
CC(C)Cn1c(=O)c(C(=O)Nc2ccncc2)c(O)c2ccccc21 | i | i | -17 | 8* | i | 0.91
CCc1ccc(S(=O)(=O)NCc2csc(-c3ccccc3)n2)s1 | i | i | -7 | i | i | -6.3*
O=[N+]([O-])c1ccccc1C1Nc2cccc3cccc(c23)N1 | i | i | -11 | 6* | i | 0.62
O=C(CSc1nc2ccc(Nc3nc(N4CCCC4)nc(N4CCCC4)n3)cc2s1)NCc1ccco1 | i | i | -15 | 8* | i | -2.1
CC(=O)N1CCN(CC(=O)Nc2ccc([N+](=O)[O-])cc2Br)CC1 | i | i | -12 | i | i | 0.02
CCCCC(CC)C(=O)Nc1ccc(Nc2ccccc2)cc1 (centres undefined) | i | -6.7* | 0 | i | i | 0.2
O=C(CCCN1C(=O)/C(=C/c2ccc(F)cc2)SC1=S)NCCCn1ccnc1 | i | i | -14 | i | i | -4.7*
COc1ccc(Cl)cc1NC(=O)C(C)Sc1n[nH]c(N)n1 (centres undefined) | i | i | -5 | i | i | -0.15
O=C(Oc1cccc(-n2cnnn2)c1)c1ccco1 | i | i | 0 | i | i | -0.02
CCC(C)(C)n1nnnc1C(c1ccc2ncccc2c1)N1CCN(c2ccc(O)cc2)CC1 (centres undefined) | i | i | -11 | i | i | 1.3
CC(c1cccs1)N(Cc1ccco1)C(=S)Nc1ccc(F)c(Cl)c1 (centres undefined) | i | i | -15 | 10* | i | -0.25
O=C(NCc1ccccc1)c1onc(CSc2ccc(F)cc2)c1C(=O)NCCCN1CCOCC1 | 14* | i | -15 | i | i | -0.98
COc1cc(C)c(C)cc1S(=O)(=O)N1CCN(Cc2ccccc2)CC1 | i | i | -7 | i | i | -0.18
Cc1cccc(NC(=O)N2CCN(Cc3ccc4c(c3)OCO4)CC2)c1C | i | i | -9 | i | i | -1.8
COC(=O)C1=C(C(=O)OC)[C@]2([C@H]3CCCCN[C@@H](Cc4ccccc4)C(=O)N3Cc3ccccc3)C=C[C@H]1O2 | . | . | . | . | i | .
c1cncc(-c2nc(N3CCCCCC3)c3ccccc3n2)c1 | i | i | -31 | i | i | -0.18
O=C(NN1C(=O)/C(=C/c2cc([N+](=O)[O-])ccc2O)SC1=S)c1ccccc1O | i | i | -22 | i | . | -3.6
Nc1[nH]c(=O)nc(Nc2ccccc2)c1N=O | i | i | -5 | i | i | 0.57
CC1(C)CC(=O)C2=C(C1)OC(N)=C(C#N)C2c1cc2c(cc1[N+](=O)[O-])OCO2 (centres undefined) | i | i | -24 | 10* | i | -11
SMILES | KCNQ1 act | KCNK9 block | hERG rescue | KCNQ1 block | KCNK3 inh | Kir21 block
COc1ccccc1-n1c(C)nc(=O)c(-c2ccccc2)c1C | i | i | 5.3* | i | i | -0.01
COc1ccc(-c2noc(CNC(=O)c3ccc4c(c3)OCO4)n2)cc1OC | i | i | -4 | i | i | 1.9
Cc1cc(OCc2cc(C(=O)N3CCN(CC4CC4)CC3)no2)cc(C)c1Cl | i | i | -23 | i | i | -2
CN1C(=O)NC(c2ccccc2[N+](=O)[O-])C2=C1CCCC2=O (centres undefined) | i | i | -15 | 6* | i | -1.8
O=C1NC(c2cccc(Cl)c2)Oc2ccccc21 (centres undefined) | i | i | 6.3* | i | i | 0.55
COc1ccc(C(=O)c2coc3ccc(O)cc23)cc1 | i | i | -4 | i | i | 1
CCOC(=O)c1ccc(NC(=O)Cn2nnc(-c3ccccc3)n2)cc1 | i | i | 14* | i | i | 1.7
CC(=O)N1CCN(c2nc(-c3cccs3)nc3ccccc23)CC1 | i | i | -20 | i | i | -1.6
CC(C)N(Cc1ccccc1)C(=S)NC(=O)C1(C)CC1(Cl)Cl (centres undefined) | 26* | i | 21* | i | i | -1.5
O=C(COc1ccc(Cl)cc1)NCCSCc1cccc(Cl)c1 | i | i | -1 | 6* | i | -1.6
O=[N+]([O-])c1ccc(N2CCN(C(=S)Nc3ccccc3)CC2)cc1 | i | i | -17 | i | i | -1.4
CC1CC1C(=O)OCc1cc(=O)n2cc(Br)ccc2n1 (centres undefined) | i | i | -5 | i | i | -0.26
CC(CCc1ccccc1)NC(=S)NC(=O)c1ccco1 (centres undefined) | 24* | i | 25* | i | i | 0.27
CCOc1cc(/C=C2\COc3ccccc3C2=O)cc(Br)c1OCC(=O)N(C)C | i | i | -12 | i | i | -5*
NS(=O)(=O)c1ccc(CCNC(=O)CSCC(=O)Nc2ccc(Cl)cc2)cc1 | . | . | . | . | i | .
Cc1cccc(-n2ncc3c(N4CC(C)CC(C)C4)ncnc32)c1 (centres undefined) | i | -7.1* | -9 | i | i | 0.67
Cc1ccc(NC(=O)c2cc3cc(OC(F)(F)F)ccc3[nH]2)cc1 | i | i | -3 | 6* | . | 0.15
Nc1nonc1-n1nnc(C(=O)N/N=C/c2cccc(Cl)c2Cl)c1CN1CCCC1 | i | i | 40* | i | i | -1.1
Cc1ccccc1NC(=S)NCC1CCN(C(C)c2ccccc2)C1 (centres undefined) | i | i | -13 | i | i | -1.5
Cc1cccc(-n2c(C)cc(C=C3C(=O)c4ccccc4C3=O)c2C)c1 | i | i | -4 | 6* | i | 1.1
COc1cc2c(cc1OC)CN(C(=O)c1cccc(S(=O)(=O)N3CCc4ccccc43)c1)CC2 | . | . | . | . | i | .
CCCCn1c(N)nc2ccccc21 | i | i | 7.5* | i | i | 1.5
Cc1cccc(NC(=S)NNC(=O)c2cc3c(s2)CCC(C)C3)c1C (centres undefined) | 11* | i | -12 | i | i | 1.3
